Converted amounts (≈) assume the structure as drawn.
Legend:
[1] = Drug activation in metronidazole-susceptible Helicobacter pylori 10593/2 lysate
[2] = Drug activation in metronidazole-susceptible Helicobacter pylori RIG 117 J0 lysate
[3] = Drug activation in metronidazole-susceptible Helicobacter pylori CAS 015 J0 lysate
[4] = Drug activation in metronidazole-susceptible Helicobacter pylori HER 126 V1 lysate
[5] = Drug activation in metronidazole-resistant Helicobacter pylori 10593a/2 lysate
[6] = Drug activation in metronidazole-resistant Helicobacter pylori RIG 117 J56 lysate
[7] = Drug activation in metronidazole-resistant Helicobacter pylori CAS 015 J56 lysate harboring rdxA L132stop and frxA L39stop mutant genes; format: organism-based
[8] = Drug activation in metronidazole-resistant Helicobacter pylori HER 126 V4 lysate
[9] = test system: Helicobacter pylori; experiment: Antimicrobial activity against Helicobacter pylori 10593/2 by Etest; format: functional
Method in brief: (§1)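 Metronidazole susceptibility by Etest, repeated in triplicate, on clinical matched-pair isolates collected after failed metronidazole treatment. Strains were grown at 37°C either microaerobically (5% CO2, 5% O2, 90% N2) or aerobically (5% CO2 in air). Isolates were called resistant above a threshold of 8 µg ml–1.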

[10] = test system: Helicobacter pylori; experiment: Antimicrobial activity against Helicobacter pylori RIG 117 J0 by Etest; format: functional
Method in brief: (§2)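 Etest MIC determination, repeated in triplicate. Strains were grown at 37°C, either aerobically (5% CO2 in air) or microaerobically (5% CO2, 5% O2, 90% N2). Strains were classed as susceptible or resistant using a resistance threshold of 8 µg ml–1, following clinical practice.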

[11] = test system: Helicobacter pylori; experiment: Antimicrobial activity against Helicobacter pylori CAS 015 J0 by Etest; format: functional; method in brief: as §2
[12] = test system: Helicobacter pylori; experiment: Antimicrobial activity against Helicobacter pylori HER 126 V1 by Etest; format: functional; method in brief: as §1
[13] = test system: Helicobacter pylori; experiment: Antimicrobial activity against compound-resistant Helicobacter pylori 10593a/2 harboring rdxA C177stop mutant gene by Etest; format: functional; method in brief: as §1
[14] = test system: Helicobacter pylori; experiment: Antimicrobial activity against compound-resistant Helicobacter pylori RIG 117 J56 harboring rdxA R16C and frxA A40stop mutant genes by Etest; format: functional; method in brief: as §1
[15] = test system: Helicobacter pylori; experiment: Antimicrobial activity against compound-resistant Helicobacter pylori CAS 015 J56 harboring rdxA L132stop and frxA L39stop mutant genes by Etest; format: functional; method in brief: as §1
[16] = test system: Helicobacter pylori; experiment: Antimicrobial activity against compound-resistant Helicobacter pylori HER 126 V4 by Etest; format: functional; method in brief: as §1
[17] = test system: Helicobacter pylori; experiment: Prodrug activation in Helicobacter pylori 10593/2 lysate assessed as compound reduction under oxygenated microaerobic condition per mg of protein
Method in brief: (§3)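 Lysates of H. pylori strains grown at 37°C, either aerobically (5% CO2 in air) or microaerobically (5% CO2, 5% O2, 90% N2), with Mtr and NADH as substrates for reduction activity. Some lysate samples were argon-treated to displace oxygen. Protein content was measured by bicinchoninic acid microtiter assay.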

[18] = test system: Helicobacter pylori; experiment: Prodrug activation in Helicobacter pylori 10593/2 lysate assessed as compound reduction under argonized microaerobic condition per mg of protein
Method in brief: (§4)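 Metronidazole reduction was measured in lysate suspensions with Mtr and NADH as substrates. Cells were grown at 37°C either aerobically (5% CO2 in air) or microaerobically (5% CO2, 5% O2, 90% N2). Lysate samples were either argon-treated to displace oxygen or left untreated. Rates were expressed per mg protein, with protein determined by the bicinchoninic acid method.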

[19] = test system: Helicobacter pylori; experiment: Prodrug activation in Helicobacter pylori 10593/2 lysate assessed as compound reduction under oxygenated aerobic condition per mg of protein; method in brief: as §3
[20] = test system: Helicobacter pylori; experiment: Prodrug activation in Helicobacter pylori 10593/2 lysate assessed as compound reduction under argonized aerobic condition per mg of protein; method in brief: as §4
[21] = test system: Helicobacter pylori; experiment: Prodrug activation in Helicobacter pylori RIG 117 J0 lysate assessed as compound reduction under oxygenated microaerobic condition per mg of protein; method in brief: as §3
[22] = test system: Helicobacter pylori; experiment: Prodrug activation in Helicobacter pylori RIG 117 J0 lysate assessed as compound reduction under argonized microaerobic condition per mg of protein; method in brief: as §4
[23] = test system: Helicobacter pylori; experiment: Prodrug activation in Helicobacter pylori RIG 117 J0 lysate assessed as compound reduction under oxygenated aerobic condition per mg of protein; conditions: in vivo; method in brief: as §4
[24] = test system: Helicobacter pylori; experiment: Prodrug activation in Helicobacter pylori RIG 117 J0 lysate assessed as compound reduction under argonized aerobic condition per mg of protein; conditions: in vivo; method in brief: as §4
[25] = test system: Helicobacter pylori; experiment: Prodrug activation in Helicobacter pylori CAS 015 J0 lysate assessed as compound reduction under oxygenated microaerobic condition per mg of protein; method in brief: as §3
[26] = test system: Helicobacter pylori; experiment: Prodrug activation in Helicobacter pylori CAS 015 J0 lysate assessed as compound reduction under argonized microaerobic condition per mg of protein; method in brief: as §4
[27] = test system: Helicobacter pylori; experiment: Prodrug activation in Helicobacter pylori CAS 015 J0 lysate assessed as compound reduction under oxygenated aerobic condition per mg of protein; method in brief: as §3
[28] = test system: Helicobacter pylori; experiment: Prodrug activation in Helicobacter pylori CAS 015 J0 lysate assessed as compound reduction under argonized aerobic condition per mg of protein; method in brief: as §4
[29] = test system: Helicobacter pylori; experiment: Prodrug activation in Helicobacter pylori HER 126 V1 lysate assessed as compound reduction under oxygenated microaerobic condition per mg of protein; conditions: in vivo; method in brief: as §4
[30] = test system: Helicobacter pylori; experiment: Prodrug activation in Helicobacter pylori HER 126 V1 lysate assessed as compound reduction under argonized microaerobic condition per mg of protein; method in brief: as §3
[31] = test system: Helicobacter pylori; experiment: Prodrug activation in Helicobacter pylori HER 126 V1 lysate assessed as compound reduction under oxygenated aerobic condition per mg of protein; conditions: in vivo; method in brief: as §4
[32] = test system: Helicobacter pylori; experiment: Prodrug activation in Helicobacter pylori HER 126 V1 lysate assessed as compound reduction under argonized aerobic condition per mg of protein; method in brief: as §4
[33] = test system: Helicobacter pylori; experiment: Prodrug activation in Helicobacter pylori 10593a/2 lysate harboring rdxA C177stop mutant gene assessed as compound reduction under oxygenated microaerobic condition per mg of protein; method in brief: as §3
[34] = test system: Helicobacter pylori; experiment: Prodrug activation in compound-resistant Helicobacter pylori 10593a/2 lysate harboring rdxA C177stop mutant gene assessed as compound reduction under argonized microaerobic condition per mg of protein; method in brief: as §3
[35] = test system: Helicobacter pylori; experiment: Prodrug activation in compound-resistant Helicobacter pylori 10593a/2 lysate harboring rdxA C177stop mutant gene assessed as compound reduction under oxygenated aerobic condition per mg of protein; method in brief: as §3
[36] = test system: Helicobacter pylori; experiment: Prodrug activation in compound-resistant Helicobacter pylori RIG 117 J56 lysate harboring rdxA R16C and frxA A40stop mutant genes assessed as compound reduction under oxygenated microaerobic condition per mg of protein; format: organism-based; conditions: in vivo; method in brief: as §3
[37] = test system: Helicobacter pylori; experiment: Prodrug activation in compound-resistant Helicobacter pylori CAS 015 J56 lysate harboring rdxA L132stop and frxA L39stop mutant genes assessed as compound reduction under oxygenated microaerobic condition per mg of protein; method in brief: as §3
[38] = test system: Helicobacter pylori; experiment: Prodrug activation in compound-resistant Helicobacter pylori CAS 015 J56 lysate harboring rdxA L132stop and frxA L39stop mutant genes assessed as compound reduction under oxygenated aerobic condition per mg of protein; method in brief: as §3
[39] = test system: Helicobacter pylori; experiment: Prodrug activation in compound-resistant Helicobacter pylori HER 126 V4 lysate assessed as compound reduction under oxygenated microaerobic condition per mg of protein; conditions: in vivo; method in brief: as §3
[40] = test system: Helicobacter pylori; experiment: Prodrug activation in compound-resistant Helicobacter pylori HER 126 V4 lysate assessed as compound reduction under argonized microaerobic condition per mg of protein; method in brief: as §3

## Cc1cc2nc3c(=O)[nH]c(=O)nc-3n(C[C@H](O)[C@H](O)[C@H](O)COP(=O)(O)OP(=O)(O)OC[C@H]3O[C@@H](n4cnc5c(N)ncnc54)[C@H](O)[C@@H]3O)c2cc1C [FLAVIN ADENIN DINUCLEOTIDE]
[1]
  Km: 2.1 µM
[2]
  Km: 95 µM
[3]
  Km: 2.4 µM
[4]
  Km: 6 µM
[5]
  Km: 5 µM
[6]
  Km: 11 µM
[7]
  Km: 24 µM
[8]
  Km: 17 µM

## Cc1ncc([N+](=O)[O-])n1CCO [METRONIDAZOLE]
[9]
  MIC: 2 µg/mL (≈ 11.7 µM)
[10]
  MIC: 4 µg/mL (≈ 23.4 µM)
[11]
  MIC: 4 µg/mL (≈ 23.4 µM)
[12]
  MIC: 2 µg/mL (≈ 11.7 µM)
[13]
  MIC: 64 µg/mL (≈ 374 µM)
[14]
  MIC: 32 µg/mL (≈ 187 µM)
[15]
  MIC: 32 µg/mL (≈ 187 µM)
[16]
  MIC: 64 µg/mL (≈ 374 µM)
[17]
  Activity: 14 nmol/min
[18]
  Activity: 32 nmol/min
[19]
  Activity: 16 nmol/min
[20]
  Activity: 36 nmol/min
[21]
  Activity: 19 nmol/min
[22]
  Activity: 32 nmol/min
[23]
  Activity: 27 nmol/min
[24]
  Activity: 33 nmol/min
[25]
  Activity: 15 nmol/min
[26]
  Activity: 29 nmol/min
[27]
  Activity: 18 nmol/min
[28]
  Activity: 31 nmol/min
[29]
  Activity: 18 nmol/min
[30]
  Activity: 20 nmol/min
[31]
  Activity: 22 nmol/min
[32]
  Activity: 25 nmol/min
[33]
  Activity: 9 nmol/min
[34]
  Activity: 13 nmol/min
[35]
  Activity: 10 nmol/min
[36]
  Activity: 13 nmol/min
[37]
  Activity: 9 nmol/min
[38]
  Activity: 13 nmol/min
[39]
  Activity: 10 nmol/min
[40]
  Activity: 11 nmol/min

## NC(=O)N/N=C/c1ccc([N+](=O)[O-])o1 [NITROFURAZONE]
[1]
  Km: 2.8 µM
[2]
  Km: 8.1 µM
[3]
  Km: 8.8 µM
[4]
  Km: 13.1 µM
[5]
  Km: 6 µM
[6]
  Km: 8.5 µM
[7]
  Km: 3.3 µM
[8]
  Km: 6.8 µM
